Experimental data taken from ChEMBL document CHEMBL3232963, “Discovery of a potent and selective α3β4 nicotinic acetylcholine receptor antagonist from an α-conotoxin synthetic combinatorial library” (J Med Chem, 2014).
Active and inactive are the calls of the source. No cut-off for these calls is given here. Bridge positions count the residues as written; N and C are the ends. Peptide text beside a SMILES is read from it.

Assays:
[1] = target: Neuronal acetylcholine receptor; alpha3/beta4 (Homo sapiens, UniProt P30926+P32297); test: Antagonist activity at alpha3beta4 nAChR (unknown origin); assay type: protein-complex assay
Sequence of Neuronal acetylcholine receptor; alpha3/beta4 (Homo sapiens, UniProt P30926+P32297) (P30926 whole entry): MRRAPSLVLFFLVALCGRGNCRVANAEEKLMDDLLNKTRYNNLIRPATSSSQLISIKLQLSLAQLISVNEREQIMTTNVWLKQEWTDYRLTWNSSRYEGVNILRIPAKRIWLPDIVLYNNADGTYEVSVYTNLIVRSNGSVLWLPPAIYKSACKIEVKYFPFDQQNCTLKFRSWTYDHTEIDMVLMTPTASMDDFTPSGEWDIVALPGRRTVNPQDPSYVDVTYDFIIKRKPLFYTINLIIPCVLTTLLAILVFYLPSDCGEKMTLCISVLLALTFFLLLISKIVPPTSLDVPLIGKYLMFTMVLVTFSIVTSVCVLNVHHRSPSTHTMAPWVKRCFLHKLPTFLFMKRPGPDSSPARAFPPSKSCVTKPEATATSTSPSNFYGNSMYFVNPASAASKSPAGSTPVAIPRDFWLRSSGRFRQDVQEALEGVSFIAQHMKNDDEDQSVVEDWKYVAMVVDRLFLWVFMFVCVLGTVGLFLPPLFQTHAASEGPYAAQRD
Sequence of Neuronal acetylcholine receptor; alpha3/beta4 (Homo sapiens, UniProt P30926+P32297) (P32297 whole entry): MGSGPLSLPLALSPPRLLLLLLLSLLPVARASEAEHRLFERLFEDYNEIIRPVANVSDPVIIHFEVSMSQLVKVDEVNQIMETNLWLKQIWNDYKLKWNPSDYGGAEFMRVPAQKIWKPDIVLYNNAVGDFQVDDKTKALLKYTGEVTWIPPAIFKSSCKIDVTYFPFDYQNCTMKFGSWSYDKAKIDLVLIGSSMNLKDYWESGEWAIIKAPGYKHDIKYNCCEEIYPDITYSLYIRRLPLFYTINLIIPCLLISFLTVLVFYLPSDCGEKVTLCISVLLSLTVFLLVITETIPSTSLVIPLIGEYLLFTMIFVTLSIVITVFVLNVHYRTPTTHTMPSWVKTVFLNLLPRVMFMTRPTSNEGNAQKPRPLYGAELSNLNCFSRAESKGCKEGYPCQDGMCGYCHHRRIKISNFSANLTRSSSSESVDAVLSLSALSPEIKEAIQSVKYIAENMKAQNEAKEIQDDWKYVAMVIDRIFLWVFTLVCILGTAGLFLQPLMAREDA
Outline: (§1)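 Stably transfected HEK293 lines (KXα3β4R2, KXα3β2R2, KXα4β2R2; rat subunits) grown in DMEM/10% FBS with G-418, plated 24 h before assay. Cells washed with HBSS, peptide added, then membrane potential blue dye, 30 min at 37 °C. Fluorescence (ex 565/em 530 nm) read up to 60 s after epibatidine to 0.1 μM. IC50 from maximal responses across concentrations; n = 4.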

[2] = target: T1, Neuronal acetylcholine receptor; alpha3/beta4 (Rattus norvegicus, UniProt P04757+P12392); test: Inhibition of rat alpha3beta4 nAChR expressed in Xenopus laevis oocytes by voltage clamp technique; assay type: cell-based
T1 sequence (P04757 whole entry, the tested form may be a part): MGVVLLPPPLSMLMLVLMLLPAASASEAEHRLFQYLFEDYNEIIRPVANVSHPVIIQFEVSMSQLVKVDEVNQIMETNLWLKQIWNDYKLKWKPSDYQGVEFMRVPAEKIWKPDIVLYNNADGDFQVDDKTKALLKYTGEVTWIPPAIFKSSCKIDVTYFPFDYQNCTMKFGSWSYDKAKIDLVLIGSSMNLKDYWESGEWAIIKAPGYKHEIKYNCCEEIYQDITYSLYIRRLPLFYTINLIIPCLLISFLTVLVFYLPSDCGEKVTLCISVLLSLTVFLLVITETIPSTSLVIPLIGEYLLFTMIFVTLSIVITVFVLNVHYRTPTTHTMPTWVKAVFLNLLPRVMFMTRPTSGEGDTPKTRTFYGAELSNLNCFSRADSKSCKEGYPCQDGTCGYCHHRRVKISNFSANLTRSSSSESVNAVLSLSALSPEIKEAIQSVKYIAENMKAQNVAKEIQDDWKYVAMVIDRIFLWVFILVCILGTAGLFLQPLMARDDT
T1 sequence (P12392 whole entry, the tested form may be a part): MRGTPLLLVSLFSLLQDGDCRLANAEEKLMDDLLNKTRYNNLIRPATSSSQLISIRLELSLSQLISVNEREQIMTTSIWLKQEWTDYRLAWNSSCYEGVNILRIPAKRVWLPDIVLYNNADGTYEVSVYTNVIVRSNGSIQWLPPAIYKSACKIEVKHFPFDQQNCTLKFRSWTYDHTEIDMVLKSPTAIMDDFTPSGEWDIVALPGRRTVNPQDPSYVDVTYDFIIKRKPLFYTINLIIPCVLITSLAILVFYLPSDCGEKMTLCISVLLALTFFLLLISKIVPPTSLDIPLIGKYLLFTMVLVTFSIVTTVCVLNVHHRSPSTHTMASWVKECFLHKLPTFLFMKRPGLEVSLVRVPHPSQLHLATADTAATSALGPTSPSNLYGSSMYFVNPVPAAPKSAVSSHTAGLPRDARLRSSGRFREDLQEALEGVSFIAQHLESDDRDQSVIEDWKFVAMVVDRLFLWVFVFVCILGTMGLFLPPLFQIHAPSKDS
Outline: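 Oocytes expressing α3 chimera/β4 nAChR, voltage-clamped at ~22 °C. Concentrations below 1 μM perfused, with 1 s ACh pulses every 1 min; 1 μM and above given as a 5 min static bath. Lowest concentration tested 10 nM. IC50 from a concentration–response curve with top and bottom fixed at 100 and 0; n = 3–5 oocytes per concentration.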

[3] = target: T1, Neuronal acetylcholine receptor; alpha3/beta4; test: Displacement of [3H]epibatadine from rat alpha3beta4 nAChR expressed in HEK293 cells after 2 hrs by betaplate counting analysis; assay type: cell-based
Outline: (§2)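 Membranes from HEK293 cells stably expressing α3β4 or α4β2 nAChR, homogenised in 50 mM Tris pH 7.4 and washed by centrifugation. Incubated 2 h at room temperature with peptide and 0.31 nM [3H]epibatidine; filtered on PEI-soaked glass fibre, counted. Nonspecific binding with 0.1 μM unlabeled epibatidine. Ki by Cheng–Prusoff from IC50.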

[4] = target: Neuronal acetylcholine receptor; alpha3/beta4 (Rattus norvegicus) (UniProt P04757+P12392); test: Antagonist activity at rat alpha3beta4 nAChR expressed in HEK293 cells assessed as inhibition of epibatadine-induced effect at 10 uM after 30 mins by fluorescent membrane potential assay relative to mecamylamine; assay type: cell-based
Outline: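 Rat α3β4 nAChR stably expressed in HEK293 cells; crude, SPE-desalted individual peptides tested at 10 μM in HBSS with membrane potential blue dye, 30 min at 37 °C. Fluorescence change read after epibatidine (0.1 μM). Percent inhibition set against 10 μM mecamylamine taken as 100%.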

[5] = target: T1, Neuronal acetylcholine receptor; alpha3/beta4; test: Antagonist activity at rat alpha3beta4 nAChR expressed in HEK293 cells assessed as inhibition of epibatadine-induced effect after 30 mins by fluorescent membrane potential assay; assay type: cell-based; outline: as §1
[6] = target: Neuronal acetylcholine receptor; alpha3/beta2 (Rattus norvegicus, UniProt P04757+P12390); test: Antagonist activity at rat alpha3beta2 nAChR expressed in HEK293 cells assessed as inhibition of epibatadine-induced effect after 30 mins by fluorescent membrane potential assay; assay type: cell-based; outline: as §1
Sequence of Neuronal acetylcholine receptor; alpha3/beta2 (P04757 whole entry): as the sequence (P04757 whole entry, the tested form may be a part) above
Sequence of Neuronal acetylcholine receptor; alpha3/beta2 (P12390 whole entry): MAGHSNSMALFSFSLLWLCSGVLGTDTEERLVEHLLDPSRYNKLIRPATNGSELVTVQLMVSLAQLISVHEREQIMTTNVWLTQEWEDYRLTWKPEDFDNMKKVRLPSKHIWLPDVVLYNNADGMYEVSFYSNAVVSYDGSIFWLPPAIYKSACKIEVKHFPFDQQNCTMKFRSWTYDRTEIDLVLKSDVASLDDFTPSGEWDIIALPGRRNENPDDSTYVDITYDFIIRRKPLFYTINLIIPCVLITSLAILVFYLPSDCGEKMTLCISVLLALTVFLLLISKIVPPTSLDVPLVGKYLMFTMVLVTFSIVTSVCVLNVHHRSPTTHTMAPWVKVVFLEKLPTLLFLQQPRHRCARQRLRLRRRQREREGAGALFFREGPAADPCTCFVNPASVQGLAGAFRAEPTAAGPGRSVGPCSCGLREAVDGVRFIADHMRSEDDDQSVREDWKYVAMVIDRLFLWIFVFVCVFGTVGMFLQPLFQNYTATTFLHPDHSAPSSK

[7] = target: Neuronal acetylcholine receptor; alpha4/beta2 (Rattus norvegicus, UniProt P09483+P12390); test: Antagonist activity at rat alpha4beta2 nAChR expressed in HEK293 cells assessed as inhibition of epibatadine-induced effect after 30 mins by fluorescent membrane potential assay; assay type: cell-based; outline: as §1
Sequence of Neuronal acetylcholine receptor; alpha4/beta2 (P09483 whole entry): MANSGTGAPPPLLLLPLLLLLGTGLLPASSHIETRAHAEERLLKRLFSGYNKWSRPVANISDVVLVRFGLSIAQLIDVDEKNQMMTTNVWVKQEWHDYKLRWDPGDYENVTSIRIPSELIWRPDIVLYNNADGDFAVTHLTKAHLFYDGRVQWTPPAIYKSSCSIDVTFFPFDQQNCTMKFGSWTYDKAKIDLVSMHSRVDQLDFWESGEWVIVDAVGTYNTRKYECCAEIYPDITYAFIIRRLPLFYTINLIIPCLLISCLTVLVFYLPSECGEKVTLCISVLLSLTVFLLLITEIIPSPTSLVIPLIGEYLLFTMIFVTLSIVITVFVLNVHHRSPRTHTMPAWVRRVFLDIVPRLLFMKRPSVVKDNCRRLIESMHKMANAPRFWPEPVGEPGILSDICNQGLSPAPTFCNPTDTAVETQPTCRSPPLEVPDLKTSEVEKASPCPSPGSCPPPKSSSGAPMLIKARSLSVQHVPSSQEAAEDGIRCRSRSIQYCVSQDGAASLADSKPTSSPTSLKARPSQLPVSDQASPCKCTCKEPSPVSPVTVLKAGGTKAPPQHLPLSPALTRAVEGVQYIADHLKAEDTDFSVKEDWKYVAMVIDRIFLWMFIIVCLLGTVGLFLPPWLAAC
Sequence of Neuronal acetylcholine receptor; alpha4/beta2 (P12390 whole entry): as the sequence (P12390 whole entry) above

[8] = target: Neuronal acetylcholine receptor; alpha4/beta2 (Rattus norvegicus) (UniProt P09483+P12390); test: Displacement of [3H]epibatadine from rat alpha4beta2 nAChR expressed in HEK293 cells up to 10 uM after 2 hrs by betaplate counting analysis; assay type: cell-based; outline: as §2
HEK293 = test: Selectivity ratio of IC50 for rat alpha3beta4 nAChR expressed in HEK293 cells to IC50 for rat alpha3beta2 nAChR expressed in HEK293 cells; assay type: cell-based

CC[C@H](C)[C@@H]1NC(=O)[C@H](Cc2cnc[nH]2)NC(=O)[C@@H]2CCCN2C(=O)[C@H](CC(N)=O)NC(=O)[C@H](CC(N)=O)NC(=O)[C@H](C(C)C)NC(=O)[C@H](CC(N)=O)NC(=O)[C@@H]2CSSC[C@H](NC(=O)CN)C(=O)N[C@@H](CSSC[C@@H](C(=O)O)NC1=O)C(=O)N[C@@H](CO)C(=O)N[C@@H](Cc1cnc[nH]1)C(=O)N1CCC[C@H]1C(=O)N[C@@H](C)C(=O)N2 (H-GCCSHPACNVNNPHIC-OH; disulfide 2-8, 3-16)
IC50 [1]: 97 nM

CC(C)C[C@@H]1NC(=O)[C@H](CCC(=O)O)NC(=O)[C@@H]2CCCN2C(=O)[C@H](Cc2cnc[nH]2)NC(=O)[C@H](CC(N)=O)NC(=O)[C@H](C(C)C)NC(=O)[C@H](CO)NC(=O)[C@@H]2CSSC[C@H](NC(=O)CN)C(=O)N[C@@H](CSSC[C@@H](C(=O)O)NC1=O)C(=O)N[C@@H](CO)C(=O)N[C@@H](Cc1cnc[nH]1)C(=O)N1CCC[C@H]1C(=O)N[C@@H](C)C(=O)N2 (H-GCCSHPACSVNHPELC-OH; disulfide 2-8, 3-16)
IC50 [2]: 480 nM

CC(C)C[C@@H]1NC(=O)[C@H](C(C)C)NC(=O)[C@H](C)NC(=O)[C@@H]2CSSC[C@H](NC(=O)CN)C(=O)N[C@@H](CSSC[C@@H](C(=O)O)NC(=O)[C@H](Cc3ccc(O)cc3)NC1=O)C(=O)N[C@@H](CO)C(=O)N[C@@H]([C@H](C)O)C(=O)N1CCC[C@H]1C(=O)N1CCC[C@H]1C(=O)N2
Ki [3]: 851 nM
IC50 [2]: 27.7 nM
inhibition [4]: 94.4%
IC50 [5]: 265 nM
IC50 [6]: 26 nM
IC50 [7]: > 10000 nM
Activity [8]: inactive
Ratio IC50 (HEK293): 10

C[C@@H]1NC(=O)[C@H](Cc2ccccc2)NC(=O)[C@@H]2CSSC[C@H](NC(=O)CN)C(=O)N[C@@H](CSSC[C@@H](C(=O)O)NC(=O)[C@H](CC(=O)O)NC(=O)[C@@H]3CCCN3C(=O)[C@H](CC(N)=O)NC(=O)[C@H]([C@@H](C)O)NC1=O)C(=O)N[C@@H](CO)C(=O)N[C@@H](Cc1ccc(O)cc1)C(=O)N1CCC[C@H]1C(=O)N1CCC[C@H]1C(=O)N2
IC50 [2]: 770 nM
